Reference: ChEMBL document CHEMBL5576111, “N-Sulfonylphenoxazines as neuronal calcium ion channel blockers” (RSC Med Chem, 2024)

Assays:
[1] = biological target: Voltage-dependent N-type calcium channel subunit alpha-1B (Homo sapiens, UniProt Q00975); assay: Inhibition of Cav2.2 in human SH-SY5Y cells assessed as inhibition of calcium influx preincubated 300 secs followed by addition of KCL/CaCl2 and measured for 300 secs in presence of Cav1 blocker nifedipine by calcium 6 dye based calcium influx assay; type: cell-based
Outline: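 Native Cav2.2 in SH-SY5Y neuroblastoma cells seeded at 40000/well and grown 48 h at 37 °C, 5% CO2. Calcium 6 dye loading 30 min at 37 °C in HEPES buffer pH 7.4 with 0.1% BSA and 10 µM nifedipine. Compound added for 300 s, then 90 mM KCl/5 mM CaCl2, read 300 s (ex 470-495, em 515-575 nm). Top concentration 100 µM, 3-fold dilutions, 1% DMSO; cilnidipine control; n = 3.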

[2] = Metabolic stability in rat liver microsomes assessed intrinsic clearance per mg protein at 1 uM measured up to 60 mins in presence of NADPH by LC/HRMS analysis; type: ADME, Microsome; conditions: 1 h
[3] = Stability in Sprague-Dawley rat plasma assessed as parent compound remaining at 150 uM measured after 24 hrs at 37 degreeC by HPLC analysis; type: ADME, cell-free; conditions: read-out: Stability

Chain of Voltage-dependent N-type calcium channel subunit alpha-1B (Q00975 whole entry): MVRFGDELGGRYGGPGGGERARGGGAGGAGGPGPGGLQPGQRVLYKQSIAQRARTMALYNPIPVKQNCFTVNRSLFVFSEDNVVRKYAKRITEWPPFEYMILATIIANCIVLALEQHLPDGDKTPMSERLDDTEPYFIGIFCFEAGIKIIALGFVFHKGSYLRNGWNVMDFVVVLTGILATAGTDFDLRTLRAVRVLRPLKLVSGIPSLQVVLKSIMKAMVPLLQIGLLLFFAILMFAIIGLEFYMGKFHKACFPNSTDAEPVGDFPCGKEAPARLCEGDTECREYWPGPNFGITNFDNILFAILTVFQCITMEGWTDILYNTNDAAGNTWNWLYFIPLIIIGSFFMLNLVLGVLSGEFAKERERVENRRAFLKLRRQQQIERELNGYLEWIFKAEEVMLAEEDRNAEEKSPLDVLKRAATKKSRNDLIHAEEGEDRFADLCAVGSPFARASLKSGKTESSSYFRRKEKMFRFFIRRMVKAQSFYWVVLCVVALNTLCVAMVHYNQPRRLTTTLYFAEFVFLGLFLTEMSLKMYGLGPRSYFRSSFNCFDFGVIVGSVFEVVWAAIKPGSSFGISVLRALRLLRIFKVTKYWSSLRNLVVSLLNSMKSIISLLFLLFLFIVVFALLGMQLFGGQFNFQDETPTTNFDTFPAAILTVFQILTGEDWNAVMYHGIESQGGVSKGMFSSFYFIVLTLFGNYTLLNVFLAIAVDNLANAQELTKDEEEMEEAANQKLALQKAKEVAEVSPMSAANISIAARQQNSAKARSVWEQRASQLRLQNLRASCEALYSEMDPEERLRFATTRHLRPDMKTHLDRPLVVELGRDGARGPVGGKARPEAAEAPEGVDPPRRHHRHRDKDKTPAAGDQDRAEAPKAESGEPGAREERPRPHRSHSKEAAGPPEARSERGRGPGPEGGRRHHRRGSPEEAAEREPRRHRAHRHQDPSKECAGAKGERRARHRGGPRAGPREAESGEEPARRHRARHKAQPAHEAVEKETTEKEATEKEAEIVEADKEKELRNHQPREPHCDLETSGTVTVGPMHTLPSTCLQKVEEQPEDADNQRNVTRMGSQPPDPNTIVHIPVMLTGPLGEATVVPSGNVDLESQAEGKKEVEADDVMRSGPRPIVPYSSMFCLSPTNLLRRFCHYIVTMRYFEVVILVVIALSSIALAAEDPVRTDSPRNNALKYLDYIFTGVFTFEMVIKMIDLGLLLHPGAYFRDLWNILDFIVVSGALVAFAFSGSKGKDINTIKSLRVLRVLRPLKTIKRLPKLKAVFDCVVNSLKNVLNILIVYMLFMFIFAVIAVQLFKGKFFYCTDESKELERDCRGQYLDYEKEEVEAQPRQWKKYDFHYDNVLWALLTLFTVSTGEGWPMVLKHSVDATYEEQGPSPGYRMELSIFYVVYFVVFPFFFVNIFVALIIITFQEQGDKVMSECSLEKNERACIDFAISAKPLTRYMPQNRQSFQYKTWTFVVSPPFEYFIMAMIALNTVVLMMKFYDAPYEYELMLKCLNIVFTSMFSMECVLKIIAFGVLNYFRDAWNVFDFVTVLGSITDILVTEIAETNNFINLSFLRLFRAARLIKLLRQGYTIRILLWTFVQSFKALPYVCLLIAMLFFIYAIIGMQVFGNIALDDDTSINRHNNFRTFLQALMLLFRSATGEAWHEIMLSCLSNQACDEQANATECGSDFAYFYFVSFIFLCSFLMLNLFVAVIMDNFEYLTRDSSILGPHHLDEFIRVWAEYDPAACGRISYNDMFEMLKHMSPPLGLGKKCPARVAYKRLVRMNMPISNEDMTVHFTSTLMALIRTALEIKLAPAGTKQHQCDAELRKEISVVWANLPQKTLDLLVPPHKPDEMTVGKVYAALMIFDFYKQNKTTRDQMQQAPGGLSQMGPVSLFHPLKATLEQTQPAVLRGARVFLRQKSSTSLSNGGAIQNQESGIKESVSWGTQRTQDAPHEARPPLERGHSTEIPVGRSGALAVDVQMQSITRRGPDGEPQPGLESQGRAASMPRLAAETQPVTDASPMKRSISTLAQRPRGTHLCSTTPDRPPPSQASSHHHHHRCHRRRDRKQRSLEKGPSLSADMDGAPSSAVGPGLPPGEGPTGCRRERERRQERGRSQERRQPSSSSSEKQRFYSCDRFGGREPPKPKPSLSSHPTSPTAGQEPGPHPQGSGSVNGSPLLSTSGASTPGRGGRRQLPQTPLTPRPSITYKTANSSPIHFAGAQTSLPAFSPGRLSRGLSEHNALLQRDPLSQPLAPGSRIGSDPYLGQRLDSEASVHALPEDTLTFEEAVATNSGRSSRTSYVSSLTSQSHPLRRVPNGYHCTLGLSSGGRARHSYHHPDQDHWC

IC50 [1] [µM] | SMILES | CLint [2] [µL/min/mg] | remaining at 24 h, 150 µM [3] [%]
13.7 | O=S(=O)(c1ccc(NCCCn2ccnc2)cc1)N1c2ccccc2Oc2ccccc21 | – | –
10.9 | CNCCCNc1ccc(S(=O)(=O)N2c3ccccc3Oc3ccccc32)cc1 | – | –
15.2 | O=S(=O)(c1ccc(NCCCN2CCCCC2)cc1)N1c2ccccc2Oc2ccccc21 | – | –
9.1 | CN(C)CCCNc1ccc(S(=O)(=O)N2c3ccccc3Oc3ccccc32)cc1 | – | –
4.4 | O=S(=O)(c1ccc(NCCCN2CCCC2)cc1)N1c2ccccc2Oc2ccccc21 | – | –
172 | COCCCOc1ccc(S(=O)(=O)N2c3ccccc3Oc3ccccc32)cc1 | – | –
19.9 | O=S(=O)(c1ccc(NC2CCNCC2)cc1)N1c2ccccc2Oc2ccccc21 | – | –
18.7 | CN(C)CCCN(C)c1ccc(S(=O)(=O)N2c3ccccc3Oc3ccccc32)cc1 | – | –
20.8 | O=S(=O)(c1ccc(NCCCN2CCOCC2)cc1)N1c2ccccc2Oc2ccccc21 | – | –

SMILES | IC50 [1] [µM] | CLint [2] [µL/min/mg] | remaining at 24 h, 150 µM [3] [%]
O=C(O)C(F)(F)F.O=S(=O)(c1ccc(OCCCN2CCCCC2)cc1)N1c2ccccc2Oc2ccccc21 | 7.6 | 97 | > 90
CN(C)CCCOc1ccc(S(=O)(=O)N2c3ccccc3Oc3ccccc32)cc1.O=C(O)C(F)(F)F | 4.3 | 105 | > 90
CNCCCOc1ccc(S(=O)(=O)N2c3ccccc3Oc3ccccc32)cc1.O=C(O)C(F)(F)F | 4.6 | 34 | 73
O=C(O)C(F)(F)F.O=S(=O)(c1ccc(OCCCN2CCOCC2)cc1)N1c2ccccc2Oc2ccccc21 | 29 | 239 | > 90
O=C(O)C(F)(F)F.O=S(=O)(c1ccc(OCCCn2ccnc2)cc1)N1c2ccccc2Oc2ccccc21 | 48.7 | 132 | > 90
O=C(O)C(F)(F)F.O=S(=O)(c1ccc(OCCCN2CCCC2)cc1)N1c2ccccc2Oc2ccccc21 | 8 | 83 | > 90
